# Published values pooled from the literature.
# Target: Serine/threonine-protein kinase TBK1 (TBK1, Homo sapiens, UniProt Q9UHD2)
# Effect on: enzyme activity
# Action: inhibitor
# One construct used (Q9UHD2 1-729): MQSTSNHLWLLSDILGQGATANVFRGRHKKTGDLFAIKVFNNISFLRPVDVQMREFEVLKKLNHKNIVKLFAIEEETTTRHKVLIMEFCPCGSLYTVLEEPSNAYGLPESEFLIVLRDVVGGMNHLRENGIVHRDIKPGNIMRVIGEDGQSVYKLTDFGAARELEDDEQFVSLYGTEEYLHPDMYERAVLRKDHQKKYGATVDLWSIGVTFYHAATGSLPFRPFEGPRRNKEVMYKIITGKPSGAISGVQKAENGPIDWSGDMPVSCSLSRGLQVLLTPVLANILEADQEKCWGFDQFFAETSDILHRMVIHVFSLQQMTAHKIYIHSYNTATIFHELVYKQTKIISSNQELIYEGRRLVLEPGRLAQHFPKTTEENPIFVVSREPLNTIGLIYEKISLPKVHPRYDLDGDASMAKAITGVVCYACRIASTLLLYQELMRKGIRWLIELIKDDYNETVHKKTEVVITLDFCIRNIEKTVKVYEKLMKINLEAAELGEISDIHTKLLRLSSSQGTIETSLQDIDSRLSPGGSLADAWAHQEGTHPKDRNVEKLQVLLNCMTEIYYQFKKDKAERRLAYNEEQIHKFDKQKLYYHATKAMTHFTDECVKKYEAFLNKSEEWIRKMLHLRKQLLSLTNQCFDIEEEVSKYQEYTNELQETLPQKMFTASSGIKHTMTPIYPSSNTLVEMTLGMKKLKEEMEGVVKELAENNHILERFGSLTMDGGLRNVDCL
Compound,technique,concentration,remaining activity
c1cc(CN2CCOCC2)cc(Nc2ncc(C3CC3)c(NCCc3c[nH]cn3)n2)c1,radiometric,1 µM,43%
O=C(Nc1cnn(-c2csc(C(=O)NC3COC3)c2)c1)Nc1c(F)cccc1Cl,,5 µM,98.8%
Oc1cccc(-c2nc(N3CCOCC3)c3oc4ncccc4c3n2)c1,,10 µM,91%
Nc1nc(Nc2ccccc2)sc1C(=O)c1c(F)cccc1F,,10 µM,92%
CC(C)(O)[C@H]1CC[C@H](Nc2ccc3ncc(-c4cccc(C(F)(F)F)c4)n3n2)CC1,,1 µM,102%
Nc1nc(NC2CCCCC2)sc1C(=O)c1ccccc1,,10 µM,88%
Cc1nn(CC(F)(F)F)cc1Nc1ncc(Br)c(NCc2ccc(S(N)(=O)=O)cc2)n1,radiometric,1 µM,5%
Cc1ccc(C(=O)Nc2ccc(CN3CCN(C)CC3)c(C(F)(F)F)c2)cc1C#Cc1cnc2cccnn12,,23.5 nM,95%
Cn1c(=O)n(-c2ccc(C(C)(C)C#N)cc2)c2c3cc(-c4cnc5ccccc5c4)ccc3ncc21,,10 µM,107%
Cc1nn(CC(F)(F)F)cc1Nc1ncc(Br)c(NCCc2cnc[nH]2)n1,radiometric,1 µM,21%
COc1cc(Nc2cnc(C#N)c(O[C@H](C)CN(C)C)n2)ncc1-c1cnn(C)c1,radiometric,1 µM,71%
CC(C)(C)c1nc2c(s1)c1nc(N)ncc1c1ccc(NS(=O)(=O)c3c(F)cccc3F)c(F)c12,radiometric,1 µM,95%
